Consider ten compounds from ChEMBL document CHEMBL1145798, “Deoxyribonucleoside 2'- or 3'-mixed disulfides: prodrugs to target ribonucleotide reductase and/or to inhibit HIV reverse transcription” (J Med Chem, 2003).

Experiment [1] deals with CCRF-CEM. The experiment can be described thus: Antiproliferative activity was determined against human T-lymphocyte cells-CEM. Format: functional, cell-based. The procedure, abridged: (§1)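 Cytostatic assay on proliferating cell cultures (human CEM, Molt4/C8; murine L1210, FM3A). IC50 is the compound concentration that inhibits cell proliferation by 50%.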
Experiment [2] has as its system Human immunodeficiency virus 1. The experiment is described as follows: Effective concentration against cytopathicity of HIV-1 strain (HTLV IIIB) in CEM cell line. The experiment is classed as functional, organism-based. Particulars: Human immunodeficiency virus 1, CCRF-CEM. The procedure, abridged: (§2)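 HIV-1 or HIV-2 (ROD) infected CEM cell cultures. EC50 is the compound concentration that protects cells against virus-induced cytopathicity by 50%.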
For orientation: Cytopathic effects are the visible damage that an infection or toxin causes in cultured cells.

The next experiment has as its system MOLT-4. The experiment can be described thus: Antiproliferative activity was determined against human T-lymphocyte cells -Molt4/C8. The experiment is classed as functional, cell-based. The procedure, abridged:
as §1

A further experiment deals with FM3A. The experiment can be described thus: Antiproliferative activity was determined against murine mammary carcinoma cells (FM3A). The experiment is classed as functional, cell-based. The settings on record: Mus musculus. The procedure, abridged: as §1
In experiment [3] the test system is Human immunodeficiency virus 2. The experiment is described as follows: Effective concentration against cytopathicity of HIV-2 strain (ROD) in CEM cell line. Format: functional, organism-based. The settings on record: Human immunodeficiency virus 2, CCRF-CEM. The procedure, abridged:
as §2

The subject of another experiment is L1210. The experiment can be described thus: Antiproliferative activity was determined against murine leukemia cells (L1210). The settings on record: Mus musculus. The experiment is classed as functional, cell-based. The procedure, abridged:
as §1

Experiment [4] concerns MT4. The experiment can be described thus: Effective dose against HIV-1 strain (HTLV IIIB) in infected MT-4 cell line. The experiment is classed as functional. Particulars: Homo sapiens, read-out: ED50 (the source's name).
Experiment [5] concerns MT4. The experiment can be described thus: Effective dose against HIV-1 strain (HTLV IIIB) in MT-4 cell line; Not active. Format: functional, cell-based. Particulars: Homo sapiens.
Experiment [6] concerns MT4. The experiment is described as follows: Cytotoxicity towards infected MT-4 cell line. Format: functional. The settings on record: Homo sapiens, read-out: CD50 (the source's name).
A further experiment relates to MOLT-4 (Homo sapiens). The experiment is described as follows: Antiproliferative activity was determined against human T-lymphocyte cells -Molt4/C8.
In a further experiment the test system is FM3A (Mus musculus). The experiment is described as follows: Antiproliferative activity was determined against murine mammary carcinoma cells (FM3A).
Experiment [7] relates to CCRF-CEM. The experiment can be described thus: Concentration required to lower intracellular dATP levels in CEM/SS cells. Format: functional, Homo sapiens. The method in brief:
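CEM/SS cells exposed for 24 h at 37 °C across a dose range, then counted. dATP was measured in methanolic cell extracts by an enzymatic assay, elongation of radiolabeled oligonucleotide primers annealed to complementary templates, expressed per million viable cells. IC(dATP-50) is the concentration that depletes intracellular dATP by 50%. Mean ± SD of at least two independent experiments.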

The test system of experiment [8] is CCRF-CEM. The experiment can be described thus: Cytotoxicity was determined towards CEM/SS cells using MTT assay. Format: functional. The settings on record: Homo sapiens. The method in brief:
(§3)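 Cytotoxicity in CEM/SS cells measured by MTT read-out, reported as CC50.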
(In general: Tetrazolium dyes change colour on reduction, which living cells bring about.)

Experiment [9] deals with Human immunodeficiency virus 1. The experiment is described as follows: Inhibitory activity against HIV-1 strain (HTLV IIIB) in MT-4 cell line. The settings on record: Human immunodeficiency virus 1, MT4; read-out: ED50 (the source's name). The experiment is classed as functional.
For experiment [10], the system named is CCRF-CEM. The experiment is described as follows: Cytotoxicity was determined towards CEM/SS cells (MTT). Format: functional. Particulars: Homo sapiens. The method in brief:
as §3

Active and inactive are the calls of the source. The rule behind the calls is not given here.

By IC50 is commonly meant the midpoint of a concentration-inhibition curve. As to `Cc1cn([C@H]2C[C@H](N=[N+]=[N-])[C@@H](CO)O2)c(=O)[nH]c1=O` [ZIDOVUDINE], the IC50 in the experiment with CCRF-CEM [1] and in the experiment with MOLT-4 was greater than 375 µM throughout. Moreover, the EC50 in experiment [2] was determined as 0.004 µM.
For the compound `Cc1cn([C@H]2C[C@H](SS[C@H]3C[C@H](n4cc(C)c(O)nc4=O)O[C@@H]3CO)[C@@H](CO)O2)c(=O)nc1O`, the IC50 in the experiment on CCRF-CEM [1] was greater than 390 µM; in the experiment on FM3A, greater than 390 µM; in the experiment with L1210, greater than 390 µM; in the experiment on MOLT-4 it was 325 µM. The EC50 in experiment [2] is 50 µM; in [3] it was 60 µM; in the experiment on MT4 [4] it was 16 µM. Further, the NA entry with MT4 [5] is “inactive”. Besides, the CC50 with MT4 [6] came to 34 µM.
In the case of `Cc1cn([C@H]2C[C@H](S)[C@@H](CO)O2)c(=O)[nH]c1=O`, the concentration for half-maximal inhibition (IC50) in the experiment on CCRF-CEM [1], in the experiment on L1210, with MOLT-4 (Homo sapiens) and in the experiment with FM3A (Mus musculus) was greater than 770 µM each time. The EC50 in experiment [2] and in experiment [3] was greater than 390 µM in each case.
With `CSS[C@H]1C(O)[C@@H](CO)O[C@H]1n1ccc(N)nc1=O` (stereo partly drawn), the IC50 with CCRF-CEM [1] is 82 µM; with FM3A it was greater than 650 µM; with L1210 it was 350 µM; in the experiment on MOLT-4, 255 µM. Besides, in the experiment with CCRF-CEM [7], the ICdATP-50 was found to be 50 µM. Moreover, in the experiment on CCRF-CEM [8], the CC50 came out at 330 µM. Moreover, the EC50 in [2] and in [3] was greater than 65 µM each time.
As for `C[C@H](Cn1cnc2c(N)ncnc21)OCP(=O)(O)O` [TENOFOVIR ANHYDROUS], the half-maximal inhibitory concentration (IC50) with CCRF-CEM [1], in the experiment with FM3A, with L1210 and in the experiment with MOLT-4 was greater than 350 µM throughout. Also, the figures for the EC50 in experiment [2] and in experiment [3] were 4.2 µM and 3 µM, respectively.
For the compound `Nc1ccn([C@H]2C[C@H](S)[C@@H](CO)O2)c(=O)n1`, the EC50 in experiment [9] is 20 µM.
Take `Nc1ccn([C@@H]2O[C@H](CO)C(O)[C@@H]2S)c(=O)n1` (stereo partly drawn): the IC50 is 305 µM with CCRF-CEM [1], greater than 675 µM in the experiment with FM3A, 670 µM in the experiment with L1210 and 650 µM in the experiment with MOLT-4. The EC50 in experiment [2] and in experiment [3] was greater than 340 µM throughout.
Turning to `CCCSS[C@H]1C(O)[C@@H](CO)O[C@H]1n1ccc(N)nc1=O` (stereo partly drawn), in the experiment with CCRF-CEM [7], the ICdATP-50 was 50 µM.
Regarding `CSS[C@H]1C(O)[C@@H](CO)O[C@H]1n1ccc(=O)[nH]c1=O` (stereo partly drawn), the IC50 in the experiment with CCRF-CEM [1] was 160 µM; in the experiment on FM3A it was greater than 650 µM; in the experiment with L1210, 320 µM; in the experiment with MOLT-4, 220 µM. Besides, the EC50 in experiment [2] and in experiment [3] was greater than 65 µM in each case.
Take `CSS[C@H]1C[C@H](n2cc(C)c(=O)[nH]c2=O)O[C@@H]1CO`: the IC50 in the experiment with CCRF-CEM [1] worked out at 155 µM; in the experiment with FM3A it was 280 µM; in the experiment on L1210 it was 37 µM; with MOLT-4 it was 25 µM. The same compound returned a CC50 in the experiment with CCRF-CEM [10] of 120 µM. Further, the EC50 in [2] turned out to be 10 µM; in experiment [3], 37 µM.
